High-throughput results deposited in PubChem BioAssay by The Scripps Research Institute Molecular Screening Center.
Compounds with a hit are over-represented: about 1.9% of the library has one in this group of screens.
CHRM5 antagonist = antagonists of human muscarinic M5 receptor (CHRM5); CHO-hM5 cells, Fluo-8 calcium fluorescence, ACh EC80; 360,000 compounds, 0.59% hits; inhibition, % at 3 µM; AID 624040;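 active = inhibition above a per-plate cutoff, the mean of that plate's test compounds plus 3 SD, cut at about 27% in these data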;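 also: 0% = acetylcholine EC80 with DMSO and 100% = DMSO without agonist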
Target sequence (P08912 whole entry, looked up): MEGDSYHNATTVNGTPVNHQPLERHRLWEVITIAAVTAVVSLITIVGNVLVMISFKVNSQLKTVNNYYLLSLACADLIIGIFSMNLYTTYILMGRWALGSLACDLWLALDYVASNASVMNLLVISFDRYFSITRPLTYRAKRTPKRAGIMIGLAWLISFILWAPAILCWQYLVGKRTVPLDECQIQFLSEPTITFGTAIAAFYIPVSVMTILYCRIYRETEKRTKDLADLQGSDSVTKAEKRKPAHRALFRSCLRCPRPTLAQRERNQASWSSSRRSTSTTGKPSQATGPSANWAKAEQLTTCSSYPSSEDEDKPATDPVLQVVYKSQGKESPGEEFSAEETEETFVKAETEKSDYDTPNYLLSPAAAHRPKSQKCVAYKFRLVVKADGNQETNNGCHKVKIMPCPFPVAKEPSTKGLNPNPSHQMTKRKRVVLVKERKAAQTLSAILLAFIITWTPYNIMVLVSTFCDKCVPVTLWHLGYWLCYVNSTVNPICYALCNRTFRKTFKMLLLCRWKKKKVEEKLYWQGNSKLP
CHRM4 agonist = agonists of human muscarinic M4 receptor (CHRM4) | 360,000 compounds, 0.14% hits | activation, % at 3 µM | P08173 | CHO-K1 hM4/Gqi5, Fluo-8 calcium fluorescence; vehicle 0%, full acetylcholine response 100%;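 active = activation above the run mean over all test wells plus 3 SD, cut at about 32% in these data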;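 also: peak over basal fluorescence ratio per well then scaled between controls; 0% = DMSO wells and 100% = acetylcholine at EC100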
CHRM4 antagonist = CHRM4 antagonism in calcium assay. P08173. CHO-hM4 cells, ACh EC80, Fluo-8 calcium fluorescence. inhibition, % at 3 µM. 360,000 compounds, 0.73% hits. AID 624125;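 active = inhibition above its plate's cutoff, the mean inhibition of sample wells plus 3 SD, cut at about 27% in these data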;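 also: 0% = acetylcholine EC80 with DMSO and 100% = DMSO without agonist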
M4 PAM = CHRM4 positive allosteric modulation; CHO-K1 hM4/Gqi5, Fluo-8 calcium fluorescence, ACh EC20; 0% = ACh EC20, 100% = maximal ACh; activation, % at 3 µM; 360,000 compounds, 0.4% hits;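 active = activation above its plate's cutoff, the mean activation of sample wells plus 3 SD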
M5 PAM = positive allosteric modulators of human muscarinic M5 receptor. P08912. activation, % at 3 µM. CHO-K1 hM5, Fluo-8 calcium, ACh EC20 PAM; 0% = ACh EC20, 100% = ACh EC100. 360,000 compounds, 0.3% hits;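 active = activation above the run cutoff, the mean activation of all test compounds plus 3 SD, cut at about 18% in these data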
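System – CHO-K1 hM5 cells · Compound – 3 µM, single dose · Incubation – compound preincubation 140 s before EC20 acetylcholine addition · Technique – Fluo-8 calcium fluorescence · Measure – Max/basal fluorescence ratio as % of EC20–EC100 ACh window · Benchmarks – low control EC20 acetylcholine (0%), high control EC100 acetylcholine (100%) · Replication – singlicate, one well per test compound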
M5 ag = agonists of human muscarinic M5 receptor (CHRM5); P08912; 360,000 compounds, 0.19% hits; activation, % at 3 µM; CHO-K1 hM5 cells, Fluo-8 calcium fluorescence; 0% DMSO wells, 100% maximal acetylcholine response;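 active = activation above the run's mean over test compounds plus 3 SD, cut at about 23% in these data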;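 also: signal is peak over basal fluorescence ratio across the kinetic read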
An asterisk follows results filed as active.

Results for CC(=O)N(Cc1ccccc1)c1ccc(C(=O)O)cc1 ?
CHRM5 antagonist: 3.0; CHRM4 agonist: 0.6; CHRM4 antagonist: -11.6; M4 PAM: 4.0; M5 PAM: 25.3*; M5 ag: -1.6

What do the screens show for `COC(=O)C1=C(C(=O)OC)[C@@H]2N(C)c3ccc(OC)cc3[C@@]23C[C@@H](C(=O)OC)N(C(=O)c2cccs2)C3=N1`?
CHRM5 antagonist: 8.7; CHRM4 agonist: -0.6; CHRM4 antagonist: -5.6; M4 PAM: 4.9; M5 PAM: -3.2; M5 ag: 3.1

What do the screens show for `COc1ccc(CCNC(=O)CSc2nn3c(=O)c(C)nnc3s2)cc1OC`?
CHRM5 antagonist: 0.4; CHRM4 agonist: 0.2; CHRM4 antagonist: -5.0; M4 PAM: 17.3*; M5 PAM: 0.1; M5 ag: -4.8

Results for COc1ccc(NC(=O)C2CCCN(CCCc3ccccc3)C2)cc1OCC(C)C (centres undefined) ?
CHRM5 antagonist: 7.8; CHRM4 agonist: 31.7; CHRM4 antagonist: 28.5*; M4 PAM: -18.1; M5 PAM: -2.0; M5 ag: -10.8

Results for CCCNC(=O)N(C)C[C@H]1Oc2ncc(Br)cc2C(=O)N([C@H](C)CO)C[C@H]1C ?
CHRM5 antagonist: -4.2; CHRM4 agonist: 0.2; CHRM4 antagonist: 3.5; M4 PAM: -0.5; M5 PAM: 2.3; M5 ag: 0.6

Results for COc1ccc(CN2CCC(C(=O)c3cccc(Cl)c3)CC2)cc1 ?
CHRM5 antagonist: 19.2; CHRM4 agonist: 1.2; CHRM4 antagonist: -10.9; M4 PAM: -0.6; M5 PAM: -7.8; M5 ag: -8.0

Results for COc1cc(CN(C)C(=O)C2CCN(S(=O)(=O)c3cccs3)CC2)ccc1OC(F)F ?
CHRM5 antagonist: 3.9; CHRM4 agonist: 8.6; CHRM4 antagonist: -8.2; M4 PAM: -0.9; M5 PAM: -3.9; M5 ag: 7.4

Results for O=C(CN1C(=O)NC2(CCCC2)C1=O)NCc1ccccc1 ?
CHRM5 antagonist: 11.1; CHRM4 agonist: 0.8; CHRM4 antagonist: -10.8; M4 PAM: 5.2; M5 PAM: -3.4; M5 ag: 0.0

How did COc1ccc(OC(C)C(=O)Nc2cccc(OC)c2)cc1 (centres undefined) do in these assays?
CHRM5 antagonist: -11.8; CHRM4 agonist: 0.4; CHRM4 antagonist: -14.1; M4 PAM: 4.5; M5 PAM: 19.1*; M5 ag: -6.0

What do the screens show for `Cc1ccc(Oc2ncccc2CO)cc1`?
CHRM5 antagonist: -15.0; CHRM4 agonist: 2.1; CHRM4 antagonist: -4.2; M4 PAM: 25.6*; M5 PAM: 6.0; M5 ag: 0.2

What do the screens show for `c1cc2c(cc1C1=NNC(=NC3CC3)SC1)OCCO2`?
CHRM5 antagonist: 99.7*; CHRM4 agonist: 0.9; CHRM4 antagonist: -8.1; M4 PAM: 1.9; M5 PAM: -30.3; M5 ag: -15.4

How did Cn1cccc1CC(=O)N/N=C\c1c2ccccc2cc2ccccc12 do in these assays?
CHRM5 antagonist: -6.9; CHRM4 agonist: 0.4; CHRM4 antagonist: -10.6; M4 PAM: 2.9; M5 PAM: 0.5; M5 ag: -1.2

Results for CC1(C)CC(N2CCN(Cc3ccccc3)CC2)=CC(=[N+]2CCCCC2)C1 ?
CHRM5 antagonist: 3.1; CHRM4 agonist: 0.8; CHRM4 antagonist: -3.4; M4 PAM: -12.9; M5 PAM: 5.0; M5 ag: -16.9

How did CCc1ccc(NC2=NCC(=O)N2Cc2ccc3c(c2)OCO3)cc1 do in these assays?
CHRM5 antagonist: -3.6; CHRM4 agonist: 2.1; CHRM4 antagonist: -5.9; M4 PAM: 20.8*; M5 PAM: 7.3; M5 ag: -8.8

Results for COC(=O)c1ccc(NC(=S)NCCc2cccc(C)c2)cc1 ?
CHRM5 antagonist: 27.8*; CHRM4 agonist: 14.1; CHRM4 antagonist: 23.7; M4 PAM: -18.8; M5 PAM: -19.4; M5 ag: 2.9

How did COc1ccc(NC(=O)c2nnn(CC(=O)Nc3ccc4c(c3)OCO4)c2N)cc1OC do in these assays?
CHRM5 antagonist: 19.0; CHRM4 agonist: 0.2; CHRM4 antagonist: 2.2; M4 PAM: 2.0; M5 PAM: -6.1; M5 ag: -5.8
